Results reported in ChEMBL document CHEMBL4715925, “Sulfamoylbenzamide-based Capsid Assembly Modulators for Selective Inhibition of Hepatitis B Viral Replication” (ACS Med Chem Lett, 2021).
Each block holds one molecule with its values, some of them ahead of it. The source made the active and inactive calls. No cut-off for these calls is given here.

What was measured:
[1] = test system: Hepatitis B virus; assay: Antiviral activity against Hepatitis B genotype D virus infected in HepG2 2.2.15 cells assessed as inhibition of viral DNA incubated for 5 days by qPCR analysis; type: functional, cell-based; details: HepG2 2.2.15, 120 h
Outline: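 HepG2.2.15 cells were incubated with compound for 5 days. HBV DNA was then purified from the culture supernatant and quantified by real-time PCR.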

[2] = Cytotoxicity against human HepG2 2.2.15 cells assessed as reduction in cell viability incubated for 5 days by MTT assay; type: cell-based; details: time 5 day
Outline: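 HepG2.2.15 cells were incubated with compound, then cell viability was measured. Mean ± SD of three independent experiments.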

[3] = Selectivity index, ratio of CC50 for human […] cells to EC50 for Hepatitis B virus; type: toxicity; details: read-out: Ratio CC50/EC50
[4] = Metabolic stability in rat liver microsomes assessed as half life at 1 uM incubated for 30 mins by LC-MS/MS analysis; type: ADME, Microsome
Outline: (§1)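 Phase-I stability in rat or human liver microsomes, given as % remaining after 30 min, with half-life also derived. n = 3, mean ± SD.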

[5] = target: Cytochrome P450 3A4 (Homo sapiens, UniProt P08684); assay: Inhibition of human liver microsome CYP3A4 using […] as substrate incubated for 20 mins by LC-MS/MS with HPLC analysis; type: ADME, microsomes
Outline: (§2)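 Cocktail-substrate assay in human liver microsomes; IC50 reported for CYP1A2, 2C9, 2C19, 2D6 and 3A4. n = 3, mean ± SD.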

[6] = Cmax in Sprague-Dawley rat at 5 mg/kg, po by LC-MS/MS analysis; type: ADME, organism-based; parameters: route oral, dose 5 mg/kg; details: in vivo
Outline: (§3)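 Male SD rats, 5 mg/kg given i.v. or p.o.; plasma concentration–time courses followed. Parameters: Tmax, Cmax, terminal T1/2, AUClast, AUC to infinity, total plasma clearance, Vss, oral bioavailability (Ft). Values are mean ± SD of at least three independent experiments.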

[7] = Tmax in Sprague-Dawley rat at 5 mg/kg, po by LC-MS/MS analysis; type: ADME, organism-based; details: in vivo; outline: as §3
[8] = test system: Hepatitis B virus; assay: Induction of recombinant Hepatitis B virus HBc (1-149)-His protein self-assembly expressed in Escherichia coli BL21 (DE3) at 30 uM by TEM analysis relative to control; details: filed as modulator, time 3-5 day, TDE = time-dependent effect
[9] = target: Voltage-gated inwardly rectifying potassium channel KCNH2 (Homo sapiens, UniProt Q12809); assay: Inhibition of human ERG by fluorescence polarization assay
[10] = Metabolic stability in human liver microsomes assessed as compound remaining at 1 uM incubated for 30 mins by LC-MS/MS analysis; type: ADME, Microsome; details: read-out: Stabilty; outline: as §1
[11] = AUClast in Sprague-Dawley rat at 5 mg/kg, po by LC-MS/MS analysis; type: ADME, organism-based; parameters: time 0 - last, route oral, dose 5 mg/kg; details: in vivo; outline: as §3
[12] = target: T1, Cytochrome P450 1A2 (Homo sapiens, UniProt P05177); assay: Inhibition of human liver microsome CYP1A2 using phenacetin as substrate incubated for 20 mins by LC-MS/MS with HPLC analysis; type: ADME, microsomes; outline: as §2
T1 sequence (P05177 whole entry): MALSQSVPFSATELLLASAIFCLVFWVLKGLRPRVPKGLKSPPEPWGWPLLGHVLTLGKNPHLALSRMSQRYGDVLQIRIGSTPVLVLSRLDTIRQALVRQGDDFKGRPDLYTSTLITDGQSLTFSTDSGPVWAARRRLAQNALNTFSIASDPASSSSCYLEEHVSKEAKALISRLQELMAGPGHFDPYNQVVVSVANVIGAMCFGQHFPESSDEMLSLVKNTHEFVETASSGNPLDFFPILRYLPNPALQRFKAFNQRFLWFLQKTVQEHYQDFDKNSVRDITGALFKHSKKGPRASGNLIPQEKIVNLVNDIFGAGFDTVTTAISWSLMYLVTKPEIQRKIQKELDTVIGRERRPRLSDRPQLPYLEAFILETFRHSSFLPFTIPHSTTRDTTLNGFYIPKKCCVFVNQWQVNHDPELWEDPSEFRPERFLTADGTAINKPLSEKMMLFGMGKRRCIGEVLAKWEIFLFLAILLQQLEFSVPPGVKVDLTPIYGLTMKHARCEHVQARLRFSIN

[13] = Protein binding in rat plasma at 5 uM incubated for 4 hrs by LC-MS/MS analysis; type: ADME, cell-free; details: read-out: PPB (converted)
[14] = Volume of distribution at steady state in Sprague-Dawley rat at 5 mg/kg, iv by LC-MS/MS analysis; type: ADME, organism-based; details: in vivo, read-out: Vdss; outline: as §3
[15] = test system: Hepatitis B virus; assay: Induction of recombinant Hepatitis B virus HBc (1-149)-His protein self-assembly expressed in Escherichia coli BL21 (DE3) assessed as short rod-shaped particles at 30 uM after 12 hrs of incubation by TEM analysis relative to control; details: filed as modulator
[16] = target: Cytochrome P450 2D6 (Homo sapiens, UniProt P10635); assay: Inhibition of human liver microsome CYP2D6 using dextromethorphan as substrate incubated for 20 mins by LC-MS/MS with HPLC analysis; type: ADME, microsomes; outline: as §2
[17] = Stability in human plasma assessed as compound remaining at 5 uM incubated for 4 hrs by LC-MS/MS analysis; type: ADME, cell-free; details: read-out: Stabilty
Outline: (§4)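 Incubated in rat or human plasma at 37 °C for 4 h; result is % compound remaining. n = 3, mean ± SD.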

[18] = target: Cytochrome P450 2C9 (Homo sapiens, UniProt P11712); assay: Inhibition of human liver microsome CYP2C9 using tolbutamide as substrate incubated for 20 mins by LC-MS/MS with HPLC analysis; type: ADME, microsomes; outline: as §2
[19] = Half life in Sprague-Dawley rat at 5 mg/kg, po by LC-MS/MS analysis; type: ADME, organism-based; details: in vivo; outline: as §3
[20] = Oral bioavailability in Sprague-Dawley rat at 5 mg/kg by LC-MS/MS analysis; type: ADME, organism-based; details: in vivo; outline: as §3
[21] = AUClast in Sprague-Dawley rat at 5 mg/kg, iv by LC-MS/MS analysis; type: ADME, organism-based; parameters: route intravenous, time 0 - last, dose 5 mg/kg; details: in vivo; outline: as §3
[22] = Metabolic stability in human liver microsomes assessed as half life at 1 uM incubated for 30 mins by LC-MS/MS analysis; type: ADME, Microsome; outline: as §1
[23] = AUC (0 to infinity) in Sprague-Dawley rat at 5 mg/kg, po by LC-MS/MS analysis; type: ADME, organism-based; parameters: time infinity, route oral, dose 5 mg/kg; details: in vivo; outline: as §3
[24] = target: Cytochrome P450 2C19 (Homo sapiens, UniProt P33261); assay: Inhibition of human liver microsome CYP2C19 using S-mephenytoin as substrate incubated for 20 mins by LC-MS/MS with HPLC analysis; type: ADME, microsomes; outline: as §2
[25] = test system: Hepatitis B virus; assay: Induction of recombinant Hepatitis B virus HBc (1-149)-His protein self-assembly expressed in Escherichia coli BL21 (DE3) assessed as spherical shaped particles at 30 uM after 12 hrs of incubation by TEM analysis relative to control; details: filed as modulator
[26] = Metabolic stability in rat liver microsomes assessed as compound remaining at 1 uM incubated for 30 mins by LC-MS/MS analysis; type: ADME, Microsome; details: read-out: Stabilty; outline: as §1
[27] = Half life in Sprague-Dawley rat at 5 mg/kg, iv by LC-MS/MS analysis; type: ADME, organism-based; details: in vivo; outline: as §3
[28] = Clearance in Sprague-Dawley rat at 5 mg/kg, iv by LC-MS/MS analysis; type: ADME, organism-based; details: in vivo; outline: as §3
[29] = Protein binding in human plasma at 5 uM incubated for 4 hrs by LC-MS/MS analysis; type: ADME, cell-free; details: read-out: PPB (converted)
[30] = AUC (0 to infinity) in Sprague-Dawley rat at 5 mg/kg, iv by LC-MS/MS analysis; type: ADME, organism-based; parameters: time infinity, route intravenous, dose 5 mg/kg; details: in vivo; outline: as §3
[31] = test system: Hepatitis B virus; assay: Induction of recombinant Hepatitis B virus HBc (1-149)-His protein self-assembly expressed in Escherichia coli BL21 (DE3) assessed as long rod-shaped particles at 30 uM after 3 to 5 days of incubation by TEM analysis relative to control; details: filed as modulator, time 3-5 day
[32] = Stability in rat plasma assessed as compound remaining at 5 uM incubated for 4 hrs by LC-MS/MS analysis; type: ADME, cell-free; details: read-out: Stabilty; outline: as §4
[33] = test system: Hepatitis B virus; assay: Induction of recombinant Hepatitis B virus HBc (1-149)-His protein self-assembly expressed in Escherichia coli BL21 (DE3) assessed as longer tubular shaped particles at 30 uM after 3 to 5 days of incubation by TEM analysis relative to control; details: filed as modulator, time 3-5 day

Sequence of Cytochrome P450 2C19 (P33261 whole entry): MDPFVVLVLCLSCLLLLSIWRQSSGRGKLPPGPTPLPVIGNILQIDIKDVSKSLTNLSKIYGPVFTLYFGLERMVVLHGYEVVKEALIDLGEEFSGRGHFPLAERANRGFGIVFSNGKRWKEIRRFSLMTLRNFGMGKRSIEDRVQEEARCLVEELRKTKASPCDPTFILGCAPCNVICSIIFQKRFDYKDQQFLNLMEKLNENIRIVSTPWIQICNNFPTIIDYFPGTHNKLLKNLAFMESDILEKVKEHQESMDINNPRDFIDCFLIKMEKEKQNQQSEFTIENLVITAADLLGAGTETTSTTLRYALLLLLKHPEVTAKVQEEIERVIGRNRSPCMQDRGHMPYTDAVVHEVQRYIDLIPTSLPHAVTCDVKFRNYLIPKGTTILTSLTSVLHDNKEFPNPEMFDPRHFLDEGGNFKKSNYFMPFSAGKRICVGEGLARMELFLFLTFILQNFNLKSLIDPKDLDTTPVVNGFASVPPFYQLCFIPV
Sequence of Voltage-gated inwardly rectifying potassium channel KCNH2 (Q12809 whole entry): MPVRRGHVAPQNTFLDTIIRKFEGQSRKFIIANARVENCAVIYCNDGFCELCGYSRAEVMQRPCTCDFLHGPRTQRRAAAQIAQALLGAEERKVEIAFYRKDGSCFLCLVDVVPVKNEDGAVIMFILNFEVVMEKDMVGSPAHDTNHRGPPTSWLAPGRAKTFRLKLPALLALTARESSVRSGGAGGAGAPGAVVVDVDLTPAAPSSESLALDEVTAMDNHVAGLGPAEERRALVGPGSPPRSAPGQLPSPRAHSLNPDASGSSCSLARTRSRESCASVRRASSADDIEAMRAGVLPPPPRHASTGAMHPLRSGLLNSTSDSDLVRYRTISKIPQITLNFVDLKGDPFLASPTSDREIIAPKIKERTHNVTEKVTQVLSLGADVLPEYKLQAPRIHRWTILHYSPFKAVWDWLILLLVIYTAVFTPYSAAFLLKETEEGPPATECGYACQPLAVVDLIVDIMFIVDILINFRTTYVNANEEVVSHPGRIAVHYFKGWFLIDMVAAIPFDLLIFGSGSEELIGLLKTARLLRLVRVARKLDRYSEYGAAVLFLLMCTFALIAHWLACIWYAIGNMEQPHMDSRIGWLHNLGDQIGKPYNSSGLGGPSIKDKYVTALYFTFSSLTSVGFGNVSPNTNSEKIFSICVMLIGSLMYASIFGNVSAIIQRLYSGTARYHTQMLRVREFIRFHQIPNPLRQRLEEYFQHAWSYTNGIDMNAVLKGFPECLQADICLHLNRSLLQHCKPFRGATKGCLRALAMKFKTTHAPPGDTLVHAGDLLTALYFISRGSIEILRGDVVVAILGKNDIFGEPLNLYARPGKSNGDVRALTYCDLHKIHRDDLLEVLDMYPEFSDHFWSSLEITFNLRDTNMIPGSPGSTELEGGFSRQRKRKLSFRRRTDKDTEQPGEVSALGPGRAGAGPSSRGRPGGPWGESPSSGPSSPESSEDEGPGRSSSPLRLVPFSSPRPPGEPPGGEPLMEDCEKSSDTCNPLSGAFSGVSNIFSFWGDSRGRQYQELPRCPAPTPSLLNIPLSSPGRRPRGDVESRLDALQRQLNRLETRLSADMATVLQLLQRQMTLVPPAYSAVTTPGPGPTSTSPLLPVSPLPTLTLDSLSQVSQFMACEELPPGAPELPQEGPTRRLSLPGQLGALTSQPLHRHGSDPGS
Sequence of Cytochrome P450 3A4 (P08684 whole entry): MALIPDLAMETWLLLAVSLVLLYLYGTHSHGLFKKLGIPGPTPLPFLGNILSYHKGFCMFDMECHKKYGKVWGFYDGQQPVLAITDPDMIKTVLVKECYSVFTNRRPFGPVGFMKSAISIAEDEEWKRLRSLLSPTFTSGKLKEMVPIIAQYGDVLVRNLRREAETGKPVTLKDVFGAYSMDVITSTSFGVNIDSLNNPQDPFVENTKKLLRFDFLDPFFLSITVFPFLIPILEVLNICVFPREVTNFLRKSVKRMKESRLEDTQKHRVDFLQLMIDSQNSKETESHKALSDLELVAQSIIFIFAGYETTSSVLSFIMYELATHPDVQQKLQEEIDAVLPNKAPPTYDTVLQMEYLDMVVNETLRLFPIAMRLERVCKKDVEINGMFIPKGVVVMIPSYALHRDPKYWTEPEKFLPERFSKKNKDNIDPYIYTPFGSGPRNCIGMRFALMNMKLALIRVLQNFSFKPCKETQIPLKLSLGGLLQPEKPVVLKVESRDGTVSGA
Sequence of Cytochrome P450 2D6 (P10635 whole entry): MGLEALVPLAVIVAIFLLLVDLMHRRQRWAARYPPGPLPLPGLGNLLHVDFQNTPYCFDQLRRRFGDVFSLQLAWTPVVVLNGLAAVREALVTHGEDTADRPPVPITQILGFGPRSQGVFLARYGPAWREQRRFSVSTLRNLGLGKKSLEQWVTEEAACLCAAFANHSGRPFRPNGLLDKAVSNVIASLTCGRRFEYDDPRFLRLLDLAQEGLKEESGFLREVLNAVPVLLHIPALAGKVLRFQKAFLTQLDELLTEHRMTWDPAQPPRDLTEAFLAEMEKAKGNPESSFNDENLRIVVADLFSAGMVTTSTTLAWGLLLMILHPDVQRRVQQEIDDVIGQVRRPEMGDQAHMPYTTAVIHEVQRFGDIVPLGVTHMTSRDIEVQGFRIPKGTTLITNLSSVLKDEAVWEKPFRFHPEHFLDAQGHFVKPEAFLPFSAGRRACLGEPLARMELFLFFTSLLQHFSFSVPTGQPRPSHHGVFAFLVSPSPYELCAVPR
Sequence of Cytochrome P450 2C9 (P11712 whole entry): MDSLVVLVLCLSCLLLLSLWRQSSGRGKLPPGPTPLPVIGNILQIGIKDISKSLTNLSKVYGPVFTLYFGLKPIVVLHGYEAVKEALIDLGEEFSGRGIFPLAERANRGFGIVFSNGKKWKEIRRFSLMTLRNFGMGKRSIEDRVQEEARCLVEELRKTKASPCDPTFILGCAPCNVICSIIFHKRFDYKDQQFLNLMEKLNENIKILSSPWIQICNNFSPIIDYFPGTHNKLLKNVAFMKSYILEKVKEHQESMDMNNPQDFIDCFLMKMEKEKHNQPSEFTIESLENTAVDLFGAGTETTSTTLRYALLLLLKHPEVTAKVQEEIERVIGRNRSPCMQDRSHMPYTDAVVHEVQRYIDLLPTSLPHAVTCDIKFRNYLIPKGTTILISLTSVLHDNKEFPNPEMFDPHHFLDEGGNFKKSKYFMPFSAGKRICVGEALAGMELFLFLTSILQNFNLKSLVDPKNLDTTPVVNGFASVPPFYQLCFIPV

Compound: Nc1cc(F)c(S(=O)(=O)N2CCC(O)CC2)cc1C(=O)Nc1ccc(C(F)(F)F)c(F)c1
EC50 [1]: > 3300 nM
CC50 at 120 h [2]: 5.9 µM

Compound: O=C(Nc1cc(F)c(F)c(F)c1)c1ccc(F)c(S(=O)(=O)N2CCC(O)CC2)c1
EC50 [1]: 1040 nM
selectivity ratio [3]: 8.3
CC50 at 120 h [2]: 8.6 µM

Compound: Nc1cc(F)c(S(=O)(=O)N2CCC(O)CC2)cc1C(=O)Nc1ccc(F)cc1
EC50 [1]: 570 nM
selectivity ratio [3]: 80.4
CC50 at 120 h [2]: 45.8 µM

Compound: Nc1cc(F)c(S(=O)(=O)N2CCC(O)CC2)cc1C(=O)Nc1ccc(Cl)c(C(F)F)c1
EC50 [1]: > 3300 nM
CC50 at 120 h [2]: 30.1 µM

Compound: N#Cc1cc(NC(=O)c2cc(S(=O)(=O)N3CCC(O)CC3)c(F)cc2N)ccc1Cl
EC50 [1]: > 3300 nM
CC50 at 120 h [2]: > 900 µM

Compound: N#Cc1cc(NC(=O)c2cc(S(=O)(=O)N3CCC(O)CC3)c(F)cc2N)ccc1F
EC50 [1]: 1080 nM
selectivity ratio [3]: > 833
CC50 at 120 h [2]: > 900 µM

Stronger by EC50 [1], values ahead:

half-life at 1 µM [4]: 52 min
IC50 [5]: 41 µM
Cmax [6]: 480 ng/mL
EC50 [1]: 300 nM
Tmax [7]: 1.67 h
inhibition [8]: Tde
remaining at 0.5 h, 1 µM [10]: 68.1%
AUC(0-t) [11]: 2080 ng·h/mL
IC50 [12]: > 100 µM
fraction unbound at 4 h, 5 µM [13]: 0.073
Vd [14]: 2.88 L/kg
Activity [15]: Active
IC50 [16]: 29.3 µM
remaining at 4 h, 5 µM [17]: 93.6%
IC50 [18]: 25 µM
half-life [19]: 230 min
bioavailability [20]: 84.2%
AUC(0-t) [21]: 2450 ng·h/mL
half-life at 1 µM [22]: 74.4 min
AUC(0-inf) [23]: 2100 ng·h/mL
IC50 [24]: 18.3 µM
Activity [25]: Active
remaining at 0.5 h, 1 µM [26]: 67.9%
half-life [27]: 73.2 min
clearance [28]: 34.2 mL/min/kg
fraction unbound at 4 h, 5 µM [29]: 0.035
AUC(0-inf) [30]: 2500 ng·h/mL
Activity [31]: Active
remaining at 4 h, 5 µM [32]: 84.6%
Activity [33]: Active
Compound: Nc1cc(F)c(S(=O)(=O)N2CCC(O)CC2)cc1C(=O)Nc1ccc(F)c(F)c1
IC50 [9]: 50 µM
selectivity ratio [3]: 53.3
CC50 at 120 h [2]: 16 µM

EC50 [1]: 270 nM
Compound: Nc1cc(F)c(S(=O)(=O)N2CCC(O)CC2)cc1C(=O)Nc1cc(F)c(F)c(F)c1
selectivity ratio [3]: 73
CC50 at 120 h [2]: 19.7 µM
